This note sets out measurements from ChEMBL document CHEMBL1148668, “The identification of pyrimidine-diazabicyclo[3.3.0]octane derivatives as 5-HT2C receptor agonists” (Bioorg Med Chem Lett, 2006).

Each structure is given as a SMILES string. Activity calls are given as the source filed them. No cut-off for these calls is given here. A value given as a limit tells only on which side of the number the result lay.

In data set [1] the target is T1, 5-hydroxytryptamine receptor 2C (Homo sapiens, UniProt P28335).
T1 sequence (P28335 whole entry): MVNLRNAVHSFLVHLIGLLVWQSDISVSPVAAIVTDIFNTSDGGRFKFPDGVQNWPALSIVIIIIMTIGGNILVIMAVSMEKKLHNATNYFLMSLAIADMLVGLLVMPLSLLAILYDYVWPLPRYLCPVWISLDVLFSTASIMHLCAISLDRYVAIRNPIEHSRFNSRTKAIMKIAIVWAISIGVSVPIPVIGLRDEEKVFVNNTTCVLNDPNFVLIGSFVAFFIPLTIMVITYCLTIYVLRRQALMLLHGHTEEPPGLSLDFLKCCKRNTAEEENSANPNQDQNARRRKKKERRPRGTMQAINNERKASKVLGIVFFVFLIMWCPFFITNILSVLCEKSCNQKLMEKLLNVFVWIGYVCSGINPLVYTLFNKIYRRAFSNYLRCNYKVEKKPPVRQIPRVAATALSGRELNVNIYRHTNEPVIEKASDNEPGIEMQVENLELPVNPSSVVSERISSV
The data set can be described thus: Induction of 5HT2C receptor mediated increase in intracellular calcium concentration in HEK293 cells. It counts as functional, cell-based. The essentials:
(§1)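 Recombinant cell lines stably expressed the respective 5-HT2 receptor subtype. Agonist-induced rises in intracellular calcium were read with a fluorescence-based assay.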

The target in data set [2] is 5-hydroxytryptamine receptor 2B (Homo sapiens, UniProt P41595). Nature of the data set: Induction of 5HT2B receptor mediated increase in intracellular calcium concentration in CHO cells. In kind it is functional, cell-based. In outline:
as §1

Data set [3] has as its target 5-hydroxytryptamine receptor 2A (Homo sapiens, UniProt P28223). Nature of the data set: Induction of 5HT2A receptor mediated increase in intracellular calcium concentration in CHO cells. It counts as functional, cell-based. In outline:
as §1

Data set [4] in a line: Brain to plasma AUC ratio in rat at 1.2 mg/kg, iv. In kind it is ADME, organism-based. Set-up: dose 1.2 mg/kg, route intravenous. The conditions noted are these: brain and plasma, read-out: Ratio AUC. In outline:
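Brain exposure was taken from cortex tissue. The ratio is AUC in cortex divided by AUC in plasma, after a single intravenous dose in rat.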

Data set [5] is described as follows: Clearance in rat at 1.2 mg/kg, iv. It counts as ADME, organism-based. Set-up: dose 1.2 mg/kg, route intravenous. To be noted: in vivo.
Data set [6] in a line: Half life in rat at 1.2 mg/kg, iv. Set-up: dose 1.2 mg/kg, route intravenous. To be noted: in vivo. It counts as ADME, organism-based.
A short description of data set [7]: Oral bioavailability in rat at 10.6 mg/kg, po. It counts as ADME, organism-based. The conditions noted are these: in vivo.
Data set [8] relates to Rattus norvegicus. The data set can be described thus: Reduction in food consumption in Sprague-Dawley rat at 20 mg/kg, ip after 4 hrs. It counts as functional, organism-based. Set-up: dose 20 mg/kg. In outline: (§2)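 Male Sprague–Dawley rats, n = 10/group, were given vehicle, fenfluramine (positive control) or test compound intraperitoneally about 30 min before onset of the 12 h dark cycle. This was a 24 h acute feeding study, with food consumption recorded at 4 and 24 h.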

Data set [9] relates to Rattus norvegicus. Nature of the data set: Reduction in food consumption in Sprague-Dawley rat at 20 mg/kg, ip after 24 hrs. It counts as functional, organism-based. Set-up: dose 20 mg/kg. In outline:
as §2

The test system of data set [10] is Rattus norvegicus. Nature of the data set: Reduction in food consumption in ip dosed Sprague-Dawley rat. It counts as functional, organism-based. The essentials:
as §2

Sequence of 5-hydroxytryptamine receptor 2A (P28223 whole entry): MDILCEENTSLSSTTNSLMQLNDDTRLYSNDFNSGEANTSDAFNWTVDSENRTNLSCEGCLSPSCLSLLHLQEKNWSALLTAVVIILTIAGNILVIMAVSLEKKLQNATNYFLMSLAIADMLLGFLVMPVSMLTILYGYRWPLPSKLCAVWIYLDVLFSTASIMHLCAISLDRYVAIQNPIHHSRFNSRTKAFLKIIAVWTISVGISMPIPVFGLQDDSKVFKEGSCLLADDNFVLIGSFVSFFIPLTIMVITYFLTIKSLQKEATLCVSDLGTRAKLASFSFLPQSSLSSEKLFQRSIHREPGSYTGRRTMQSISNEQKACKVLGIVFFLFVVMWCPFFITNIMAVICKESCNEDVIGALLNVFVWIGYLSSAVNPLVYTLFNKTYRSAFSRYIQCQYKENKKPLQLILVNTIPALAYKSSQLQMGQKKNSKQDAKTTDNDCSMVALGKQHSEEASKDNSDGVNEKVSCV
Sequence of 5-hydroxytryptamine receptor 2B (P41595 whole entry): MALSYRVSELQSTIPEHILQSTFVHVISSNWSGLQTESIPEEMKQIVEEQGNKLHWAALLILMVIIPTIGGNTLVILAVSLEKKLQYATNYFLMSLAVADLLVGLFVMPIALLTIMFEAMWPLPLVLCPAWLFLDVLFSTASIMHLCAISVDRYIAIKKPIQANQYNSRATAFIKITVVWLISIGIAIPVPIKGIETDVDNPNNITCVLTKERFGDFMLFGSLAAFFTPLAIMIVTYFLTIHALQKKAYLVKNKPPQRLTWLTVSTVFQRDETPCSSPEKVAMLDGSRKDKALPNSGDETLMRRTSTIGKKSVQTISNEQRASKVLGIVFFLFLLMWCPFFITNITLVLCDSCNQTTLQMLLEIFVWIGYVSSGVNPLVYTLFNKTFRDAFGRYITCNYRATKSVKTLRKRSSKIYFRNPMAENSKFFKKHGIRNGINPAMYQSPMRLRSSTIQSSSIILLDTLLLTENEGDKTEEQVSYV

Take `Clc1ccc(Cl)c(-c2ccnc(N3CC[C@H]4CNC[C@H]43)n2)c1`: in data set [1], the EC50 is above 1000 nM.
Take `FC(F)(F)c1cccc([C@H]2CC[C@H]3CNC[C@H]32)c1`: the figures for the EC50 in data set [1], in data set [2] and in data set [3] were 420 nM, 187 nM and 1080 nM, respectively.
Turning to `FC(F)(F)c1ccnc(N2CCC3CNCC32)n1` (racemic), the EC50 in data set [1] was found to be 180 nM; in data set [2], 320 nM; in data set [3], 220 nM.
On to `C[C@@H]1C[C@H]2CNC[C@H]2N1c1nccc(C(F)(F)F)n1`, for which the values for the EC50 in data set [1], in data set [2] and in data set [3] were 57 nM, 48 nM and 25 nM, respectively.
For `Fc1cccc(N2CC[C@H]3CNC[C@H]32)c1`, the figures for the EC50 in data set [1], in data set [2] and in data set [3] were 319 nM, 108 nM and 1120 nM, respectively.
`Fc1ccc(F)c(-c2ccnc(N3CC[C@H]4CNC[C@H]43)n2)c1`: in data set [1], the EC50 is above 1000 nM.
Same read-out and setting: the same measure for `FC(F)(F)c1ccnc(N2C[C@@H]3CCN[C@@H]3C2)n1`: above 20000 nM; for `FC(F)(F)c1ccnc(N2CC[C@@H]3CNC[C@@H]32)n1`: 519 nM; for `Clc1ccc(Cl)c(-c2ccnc(N3C[C@@H]4CCN[C@@H]4C3)n2)c1`: above 20000 nM.
Consider `FC(F)(F)c1cccc(N2CC[C@H]3CNC[C@H]32)c1`, for which the EC50 in data set [1] was found to be 103 nM; in data set [2], 65 nM; in [3] it was 168 nM.
Regarding `C[C@H]1C[C@H]2CNC[C@H]2N1c1nccc(C(F)(F)F)n1`, the results for the EC50 in data set [1], in [2] and in data set [3] were 22 nM, 151 nM and 40 nM, respectively.
On to `Fc1ccc(F)c(-c2ccnc(N3C[C@@H]4CCN[C@@H]4C3)n2)c1`, for which the EC50 in data set [1] was above 20000 nM.
Turning to `FC(F)(F)c1ccnc(N2CC[C@H]3CNC[C@H]32)n1`, the Kp in data set [4] was determined as 14.5. This compound came in with a clearance in [5] of 6.71 mL/min/kg. The compound also had a half-life in [6] of 1.1 h. Besides, the bioavailability in [7] turned out to be 6%. Further, the result in [8] and in data set [9] was Active. In addition, in [10], the Activity result was “Dose-dependent effect”. Further, the results for the EC50 in data set [1], in [2] and in data set [3] were 23 nM, 62 nM and 116 nM, respectively.
Consider `Clc1cccc(N2CC[C@H]3CNC[C@H]32)c1`, for which the EC50 in [1] turned out to be 503 nM; in data set [2], 59 nM; in [3], 416 nM.
